Data set [1] relates to HeLa. Briefly: Antiproliferative activity against human HeLa cells assessed as reduction in cell growth. Type of data set: functional, cell-based.
In data set [2] the test system is PC-3. Briefly: Antiproliferative activity against human PC3 cells assessed as reduction in cell growth. Type of data set: functional, cell-based.
Data set [3] concerns HepG2. The data set is described as follows: Antiproliferative activity against human HepG2 cells assessed as reduction in cell growth. Type of data set: functional, cell-based.
The subject of data set [4] is MCF7. The data set is described as follows: Antiproliferative activity against human MCF7 cells assessed as reduction in cell growth. The data set is classed as functional, cell-based.
Data set [5] has as its system Staphylococcus aureus. Briefly: Antibacterial activity against Staphylococcus aureus ATCC 29213 assessed as reduction in bacterial growth incubated for 18 hrs by two-fold serial dilution method. The data set is classed as functional. The essentials:
(§1)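 Broth microdilution per CLSI 2015. Selection: compounds active in agar diffusion. Twofold (1:1) dilutions in 0.1 ml MH broth; inoculum 5 × 10^6 CFU/ml diluted suspension. Ampicillin/clavulanic acid as positive control.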

Data set [6] deals with Bacillus cereus. Briefly: Antibacterial activity against Bacillus cereus UW85 assessed as reduction in bacterial growth incubated for 18 hrs by two-fold serial dilution method. Type of data set: functional. The essentials:
as §1

The test system of data set [7] is Staphylococcus aureus. The data set is described as follows: Antibacterial activity against Staphylococcus aureus ATCC 29213 assessed as diameter of zone inhibition at 5 mg/ml incubated for 24 hrs by agar plate diffusion method. The data set is classed as functional. The note with it: read-out: DIZ. The method, boiled down: (§2)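 Cup (well) agar diffusion in Mueller Hinton agar. Overnight MH broth culture diluted to 0.5 McFarland; 20 μL mixed into MH agar at 50 °C, poured into 9-cm plates. Wells cut with a cork borer and filled with 100 μL compound in DMSO (final 5 mg/mL). DMSO as negative control, ampicillin/clavulanic acid as reference. 37 °C, 24 h; inhibition zone diameter in mm.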

Data set [8] has as its system Bacillus cereus. The data set is described as follows: Antibacterial activity against Bacillus cereus UW85 assessed as diameter of zone inhibition at 5 mg/ml incubated for 24 hrs by agar plate diffusion method. The note with it: read-out: DIZ. The data set is classed as functional. The method, boiled down:
as §2

Data set [9] is described as follows: Inhibition of quorum sensing in Chromobacterium violaceum ATCC 12472 assessed as inhibition zone at 5 mg/ml incubated for 48 hrs by well diffusion method. The data set is classed as functional. Conditions: read-out: IZ. The essentials: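 Chromobacterium violaceum ATCC 12472 grown in LB broth at 28 °C, 48 h. 50 μL inoculated into 5 ml soft LB agar and overlaid on LB agar plates. Wells received 100 μL compound in DMSO (5 mg/ml); DMSO as negative control. 28 °C, 48 h. Growth-inhibition radius r1 and pigment-plus-growth radius r2 measured; QS inhibition = r2 − r1 (mm).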

The test system of data set [10] is Candida albicans. The data set is described as follows: Antifungal activity against Candida albicans CS35 assessed as reduction in fungal growth incubated for 18 hrs by two-fold serial dilution method. The data set is classed as functional. The method, boiled down: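 Broth microdilution per CLSI M27-A3/M38-A2. Selection: compounds active in agar diffusion. Twofold (1:1) dilutions in 0.1 ml yeast peptone dextrose medium; fluconazole as positive control.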

The test system of data set [11] is Pseudomonas aeruginosa. The data set is described as follows: Antibacterial activity against Pseudomonas aeruginosa PAO1 assessed as diameter of zone inhibition at 5 mg/ml incubated for 24 hrs by agar plate diffusion method. The data set is classed as functional. The note with it: read-out: DIZ. The method, boiled down: as §2
In data set [12] the test system is Candida albicans. Briefly: Antifungal activity against Candida albicans CS35 assessed as diameter of zone inhibition at 5 mg/ml incubated for 24 hrs by agar plate diffusion method. The data set is classed as functional. Conditions: read-out: DIZ. The method, boiled down:
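Cup diffusion using Sabouraud's medium for C. albicans. 100 μL compound in DMSO (5 mg/mL) per well, DMSO as negative control, fluconazole as reference. 37 °C, 24 h; inhibition zone diameter in mm.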

For data set [13], the system named is Pseudomonas aeruginosa. Briefly: Antibacterial activity against Pseudomonas aeruginosa PAO1 assessed as reduction in bacterial growth incubated for 18 hrs by two-fold serial dilution method. The data set is classed as functional. The method, boiled down: as §1
Data set [14] has as its system MCF7. Briefly: Induction of cell cycle arrest in human MCF7 cells assessed as accumulation at S phase at […] incubated for 24 hrs by propidium iodide staining based flow cytometry analysis (reference value: 36.26 %). Type of data set: functional. On the set-up: dose or concentration left out as unconfirmed.
The test system of data set [15] is MCF7. Briefly: Induction of apoptosis in human MCF7 cells assessed as accumulation at preG1 phase at […] incubated for 24 hrs by propidium iodide staining based flow cytometry analysis (reference value: 1.78 %). The data set is classed as functional. Also on record: dose or concentration left out as unconfirmed.
A short description of data set [16]: Safety index, ratio of IC50 for cytotoxicity against human WI-38 cells to IC50 for antiproliferative activity against human HeLa cells. The data set is classed as toxicity, cell-based. Conditions: WI-38 cells versus HeLa cells.
Data set [17] relates to MCF7. Briefly: Induction of apoptosis in human MCF7 cells assessed as late apoptotic cells at […] incubated for 24 hrs by Annexin V-FITC and propidium iodide staining based flow cytometry analysis (reference value: 0.15 %). Type of data set: functional. On the set-up: dose or concentration left out as unconfirmed. (In flow cytometry, cells or beads pass a laser one at a time.)

Data set [18] concerns MCF7. Briefly: Induction of apoptosis in human MCF7 cells assessed as early apoptotic cells at […] incubated for 24 hrs by Annexin V-FITC and propidium iodide staining based flow cytometry analysis (reference value: 0.42 %). On the set-up: dose or concentration left out as unconfirmed. Type of data set: functional.
Data set [19] is described as follows: Safety index, ratio of IC50 for cytotoxicity against human WI-38 cells to IC50 for antiproliferative activity against human MCF7 cells. Type of data set: toxicity, cell-based. Conditions: WI-38 cells versus MCF7 cells.
Data set [20] concerns WI-38. The data set is described as follows: Cytotoxicity against human WI38 cells by MTT assay. The data set is classed as cell-based. Background: Formazan colour is commonly taken as a measure of viable cells.
A short description of data set [21]: Safety index, ratio of IC50 for cytotoxicity against human WI-38 cells to IC50 for antiproliferative activity against human PC-3 cells. Type of data set: toxicity, cell-based. Conditions: WI-38 cells versus PC-3 cells.
The test system of data set [22] is MCF7. Briefly: Induction of cell cycle arrest in human MCF7 cells assessed as accumulation at G2/M phase at […] incubated for 24 hrs by propidium iodide staining based flow cytometry analysis (reference value: 9.85 %). Type of data set: functional. Also on record: dose or concentration left out as unconfirmed.
Data set [23] can be described thus: Safety index, ratio of IC50 for cytotoxicity against human WI-38 cells to IC50 for antiproliferative activity against human HepG2 cells. The note with it: WI-38 cells versus HepG2 cells. The data set is classed as toxicity, cell-based.
Data set [24] concerns the target Phosphatidylinositol 4,5-bisphosphate 3-kinase catalytic subunit alpha isoform (Homo sapiens, UniProt P42336). The data set is described as follows: Inhibition of human PI3Kalpha by ELISA. The essentials:
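Human PI3Kα activity measured by ELISA in wells coated with a PI3K-specific antibody. Standard or test compound was added at room temperature and absorbance read. A log–log standard curve related absorbance to standard concentration. Percent inhibition was calculated against control, and IC50 was obtained from concentration/inhibition curves.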
For orientation: In an ELISA, binding on a coated surface is turned into a signal by an enzyme label.

The test system of data set [25] is MCF7. The data set is described as follows: Induction of apoptosis in human MCF7 cells assessed as necrotic cells at […] incubated for 24 hrs by Annexin V-FITC and propidium iodide staining based flow cytometry analysis (reference value: 1.21 %). The data set is classed as functional. Also on record: dose or concentration left out as unconfirmed.
Data set [26] has as its system MCF7. The data set is described as follows: Induction of cell cycle arrest in human MCF7 cells assessed as accumulation at G0-G1 phase at […] incubated for 24 hrs by propidium iodide staining based flow cytometry analysis (reference value: 53.89 %). Also on record: dose or concentration left out as unconfirmed. Type of data set: functional.

In brackets after ≈: the same amount, converted by molar mass.

Chain of Phosphatidylinositol 4,5-bisphosphate 3-kinase catalytic subunit alpha isoform (P42336 whole entry, canonical isoform): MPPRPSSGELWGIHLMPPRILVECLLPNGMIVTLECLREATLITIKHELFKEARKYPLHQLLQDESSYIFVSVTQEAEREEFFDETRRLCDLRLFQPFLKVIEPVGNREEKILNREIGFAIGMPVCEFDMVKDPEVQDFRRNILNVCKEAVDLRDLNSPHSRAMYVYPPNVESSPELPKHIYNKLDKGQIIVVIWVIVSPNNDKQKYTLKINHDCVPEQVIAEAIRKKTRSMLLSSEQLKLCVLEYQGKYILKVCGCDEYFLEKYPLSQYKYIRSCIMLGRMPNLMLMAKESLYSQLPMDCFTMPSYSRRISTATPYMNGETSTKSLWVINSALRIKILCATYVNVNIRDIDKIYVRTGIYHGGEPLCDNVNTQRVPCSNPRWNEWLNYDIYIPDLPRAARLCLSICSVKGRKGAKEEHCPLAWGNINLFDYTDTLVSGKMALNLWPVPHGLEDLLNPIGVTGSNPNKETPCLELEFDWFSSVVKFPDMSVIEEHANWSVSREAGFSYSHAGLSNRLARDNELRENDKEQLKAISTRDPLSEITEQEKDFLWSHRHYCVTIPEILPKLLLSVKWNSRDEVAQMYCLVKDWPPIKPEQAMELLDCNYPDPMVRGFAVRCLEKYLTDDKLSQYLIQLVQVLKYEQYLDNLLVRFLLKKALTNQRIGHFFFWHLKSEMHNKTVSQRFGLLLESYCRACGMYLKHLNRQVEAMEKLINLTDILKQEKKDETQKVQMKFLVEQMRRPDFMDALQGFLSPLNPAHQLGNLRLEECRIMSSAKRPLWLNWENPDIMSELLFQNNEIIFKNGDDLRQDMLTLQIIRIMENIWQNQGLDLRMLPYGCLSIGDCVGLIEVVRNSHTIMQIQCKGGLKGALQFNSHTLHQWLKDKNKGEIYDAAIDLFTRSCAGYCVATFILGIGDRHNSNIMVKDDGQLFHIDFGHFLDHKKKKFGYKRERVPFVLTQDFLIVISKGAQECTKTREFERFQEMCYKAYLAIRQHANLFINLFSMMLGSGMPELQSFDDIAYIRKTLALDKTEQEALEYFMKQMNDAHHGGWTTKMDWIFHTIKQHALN

The term IC50 denotes the concentration that gives 50% inhibition. For the molecule `C/C(=N\Nc1nc(-c2ccc(Cl)cc2)cs1)c1cc2ccccc2o1`, the IC50 in data set [1] worked out at 26.6 µM; in data set [2], 38.1 µM; in [3] it was 23.2 µM; in data set [4] it was 29.9 µM.

For orientation: MIC means the smallest concentration in the dilution series that meets the test's criterion for growth inhibition. For the molecule `COc1ccc(/N=N/C(C=O)=C(/O)c2cc3ccccc3o2)cc1`, the MIC in [5] is 128 µg/mL (≈ 397 µM); in data set [6], 265 µg/mL (≈ 822 µM). Also, the zone of inhibition at 5000 µg/mL in data set [7] came to 7 mm; in data set [8], 5 mm. The IC50 in data set [2] amounted to 56.3 µM; in data set [3], 42.1 µM.

`CN1CCN(C(=S)Cc2cc3ccccc3o2)CC1`: the IC50 amounted to 83.8 µM in data set [2], 64.5 µM in data set [3] and 73.5 µM in data set [4].

On to `COc1ccc(-c2csc(N/N=C(\C)c3cc4ccccc4o3)n2)cc1`, for which the IC50 in [1] came to 18.7 µM; in data set [2], 28.9 µM; in [3], 15.7 µM; in data set [4] it was 18.9 µM. For the same molecule, the zone of inhibition at 5000 µg/mL in data set [9] is 3 mm.

As for `C/C(=N\Nc1nc(-c2ccc(Br)cc2)cs1)c1cc2ccccc2o1`, the IC50 in data set [1] is 32.7 µM; in data set [2] it was 45.2 µM; in data set [3], 27.7 µM; in data set [4] it was 33.2 µM.

As to `COc1ccc(C(=O)CSC(=S)N/N=C(\C)c2cc3ccccc3o2)cc1`, the IC50 in [1] amounted to 46.9 µM; in data set [2] it was 73.3 µM; in data set [3] it was 31.9 µM; in data set [4] it was 38.4 µM. Also, the values for the MIC in data set [10] and in data set [13] were 256 µg/mL (≈ 642 µM) and 512 µg/mL (≈ 1280 µM), respectively. Moreover, the zone of inhibition at 5000 µg/mL turned out to be 8 mm in data set [11] and 5 mm in data set [12].

Turning to `Cc1ccc(/N=N/C(C=O)=C(/O)c2cc3ccccc3o2)cc1`, the minimal inhibitory concentration (MIC) in data set [5] was 128 µg/mL (≈ 418 µM); in [6], 256 µg/mL (≈ 836 µM); in data set [13] it was 512 µg/mL (≈ 1670 µM). Also, the zone of inhibition at 5000 µg/mL stood at 6 mm in [7] and 10 mm in [11]. In addition, the IC50 in data set [2] came out at 62 µM; in data set [3], 46.8 µM; in data set [4], 58.6 µM.

Regarding `CCOC(=O)Cc1csc(N/N=C(\C)c2cc3ccccc3o2)n1`, the Activity in data set [14] amounted to 33.71%; in data set [15], 17.66%; in data set [17] it was 8.1%; in [18] it was 3.27%; in data set [22] it was 22.34%; in data set [25], 6.29%. Also, in data set [26], the Activity worked out at 43.95%. The IC50 in data set [1] came to 9.26 µM; in data set [2], 13.1 µM; in [20], 36.8 µM; in data set [4] it was 6.55 µM; in data set [24] it was 7.8 µM. Also, in [9], the zone of inhibition at 5000 µg/mL turned out to be 3 mm. The selectivity ratio in data set [16] amounted to 3.97; in [19], 5.61; in [21] it was 2.8; in data set [23], 4.75.

Values taken from ChEMBL document CHEMBL4680335, “Synthesis, anticancer and antimicrobial evaluation of new benzofuran based derivatives: PI3K inhibition, quorum sensing and molecular modeling study” (Bioorg Med Chem, 2021).
